Legend:
Mus musculus [1] = experiment: Anticonvulsant activity in Swiss albino mouse assessed as protection against pentylenetetrazole-induced convulsion at 1.5 mmol/kg, ip treated after 30 mins of pentylenetetrazole measured for 30 mins; format: functional
Mus musculus [2] = experiment: Neurotoxicity in Swiss albino mouse assessed as inability to climb up backwards in a glass tube within 30 seconds at 1.5 mmol/kg, ip measured after 15 and 25 mins by Chimney test; format: toxicity, organism-based; details: in vivo
Procedure, shortened: (§1)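 Chimney test: 15 and 25 min after i.p. dosing (3.0, 1.5, 0.75, 0.375 mmol/kg), inability of mice to climb backwards up a glass tube 25 cm long, 3 cm inner diameter, within 30 s recorded as neurological deficit.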

Mus musculus [3] = experiment: Neurotoxicity in Swiss albino mouse assessed as effect on motor activity at 1.5 mmol/kg, ip after 30 mins; format: toxicity, organism-based; details: in vivo, 0.5 h
Procedure, shortened: (§2)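 Motor activity measured with an activity meter at 0 and 30 min after i.p. dosing, zero time taken as 100%.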

Mus musculus [4] = experiment: Hypnotic activity in Swiss albino mouse assessed as righting reflex at 1.5 mmol/kg, ip; format: ADME, organism-based; details: in vivo
[5] = Toxicity in Swiss albino mouse assessed as mortality at 1.5 mmol/kg, ip measured 7 to 11 mins before pentylenetetrazole challenge; format: organism-based; details: in vivo, read-out: Activity
Procedure, shortened: (§3)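 Compounds given i.p. at 3.0, 1.5, 0.75 and 0.375 mmol/kg to 6 mice per compound. Deaths occurring before the PTZ injection were recorded. PTZ (83 mg/kg s.c.) followed 30 min after compound dosing.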

Mus musculus [6] = experiment: Anticonvulsant activity in Swiss albino mouse assessed as protection against pentylenetetrazole-induced convulsion at 0.75 mmol/kg, ip treated after 30 mins of pentylenetetrazole measured for 30 mins; format: functional
Mus musculus [7] = experiment: Neurotoxicity in Swiss albino mouse assessed as inability to climb up backwards in a glass tube within 30 seconds at 0.75 mmol/kg, ip measured after 15 and 25 mins by Chimney test; format: toxicity, organism-based; details: in vivo; procedure, shortened: as §1
Mus musculus [8] = experiment: Neurotoxicity in Swiss albino mouse assessed as effect on motor activity at 0.75 mmol/kg, ip after 30 mins; format: toxicity, organism-based; details: in vivo, 0.5 h; procedure, shortened: as §2
Mus musculus [9] = experiment: Hypnotic activity in Swiss albino mouse assessed as righting reflex at 0.75 mmol/kg, ip; format: ADME, organism-based; details: in vivo
[10] = Toxicity in Swiss albino mouse assessed as mortality at 0.75 mmol/kg, ip measured 7 to 11 mins before pentylenetetrazole challenge; format: organism-based; details: in vivo, read-out: Activity; procedure, shortened: as §3
Mus musculus [11] = experiment: Neurotoxicity in Swiss albino mouse assessed as inability to climb up backwards in a glass tube within 30 seconds at 3 mmol/kg, ip measured after 15 and 25 mins by Chimney test; format: toxicity, organism-based; details: in vivo; procedure, shortened: as §1
Mus musculus [12] = experiment: Anticonvulsant activity in Swiss albino mouse assessed as protection against pentylenetetrazole-induced convulsion at 3 mmol/kg, ip treated after 30 mins of pentylenetetrazole measured for 30 mins; format: functional
Mus musculus [13] = experiment: Anticonvulsant activity in Swiss albino mouse assessed as protection against maximal electroshock-induced convulsion at 3.0 mmol/kg, ip […]; format: functional
Procedure, shortened: (§4)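 Test agent given i.p. to mice; 30 min later electric shock applied through the ears, animals released immediately to observe maximal seizure; percentage protected recorded (10 animals per dose in dose-response runs).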

Mus musculus [14] = experiment: Anticonvulsant activity in Swiss albino mouse assessed as protection against maximal electroshock-induced convulsion at 1.5 mmol/kg, ip […]; format: functional
Procedure, shortened: (§5)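 Test compound given i.p. to mice; 30 min later, electric shock was applied through the ears while the mice were hand-restrained. The mice were then released to observe the maximal seizure. Each dose was tested in 10 animals and the percentage protected was recorded.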

Mus musculus [15] = experiment: Anticonvulsant activity in Swiss albino mouse assessed as protection against maximal electroshock-induced convulsion at 0.75 mmol/kg, ip […]; format: functional; procedure, shortened: as §4
Mus musculus [16] = experiment: Anticonvulsant activity in Swiss albino mouse assessed as protection against maximal electroshock-induced convulsion at 0.37 mmol/kg, ip […]; format: functional; procedure, shortened: as §5
Mus musculus [17] = experiment: Anticonvulsant activity in Swiss albino mouse assessed as protection against picrotoxin-induced convulsion at 1.5 mmol/kg, ip […] measured for 30 mins; format: functional
Procedure, shortened: (§6)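 Test compound given i.p.; 30 min later, picrotoxin 3.15 mg/kg s.c. was injected. Picrotoxin was freshly dissolved in 1 ml warmed 0.1 N HCl and made up with 0.9% NaCl. Each dose was tested in 10 animals and the percentage of mice protected from clonic convulsions was recorded.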

Mus musculus [18] = experiment: Anticonvulsant activity in Swiss albino mouse assessed as protection against bicuculline-induced convulsion at 3.0 mmol/kg, ip […] measured for 30 mins; format: functional
Procedure, shortened: (§7)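 Mice (6 per compound) dosed i.p.; 30 min later given bicuculline 1 mg/kg s.c. (freshly dissolved in 1 ml warmed 0.1 N HCl, made up with 0.9% NaCl), then observed 30 min; percentage anticonvulsion (animals protected) calculated. Dose-response runs used 10 animals per dose.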

Mus musculus [19] = experiment: Anticonvulsant activity in Swiss albino mouse assessed as protection against bicuculline-induced convulsion at 1.5 mmol/kg, ip […] measured for 30 mins; format: functional; procedure, shortened: as §7
Mus musculus [20] = experiment: Anticonvulsant activity in Swiss albino mouse assessed as protection against bicuculline-induced convulsion at 0.75 mmol/kg, ip […] measured for 30 mins; format: functional; procedure, shortened: as §7
Mus musculus [21] = experiment: Anticonvulsant activity in Swiss albino mouse assessed as protection against bicuculline-induced convulsion at 0.37 mmol/kg, ip […] measured for 30 mins; format: functional; procedure, shortened: as §7
Mus musculus [22] = experiment: Anticonvulsant activity in ip dosed Swiss albino mouse assessed as protection against maximal electroshock-induced convulsion; format: functional; procedure, shortened: as §4
[23] = Toxicity in ip dosed Swiss albino mouse assessed as sedative effect; format: organism-based; details: in vivo
Mus musculus [24] = species: Mus musculus; experiment: Protective index, ratio of TD50 for Swiss albino mouse to ED50 for anticonvulsant activity in Swiss albino mouse; format: functional
Procedure, shortened: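 TD50 (median sedative dose) divided by ED50 (median effective dose), from dose-response curves at 10 mice per dose; 95% confidence limits given.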

[25] = Toxicity in Swiss albino mouse by Spearman-Karber method; format: organism-based; details: in vivo
Procedure, shortened: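 LD50 in mice was determined by the Spearman–Karber method, with doses chosen at equal logarithmic intervals. 95% confidence limits were reported.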

[26] = Therapeutic index, ratio of LD50 for Swiss albino mouse to ED50 for anticonvulsant activity in Swiss albino mouse; format: organism-based; details: in vivo, read-out: Ratio LD50/ED50
Procedure, shortened: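 TI was calculated as LD50/ED50. ED50 came from dose-response curves in 10 mice per dose. LD50 was determined by the Spearman–Karber method, with doses at equal logarithmic intervals.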

Mus musculus [27] = experiment: Neurotoxicity in Swiss albino mouse assessed as effect on motor activity at 3 mmol/kg, ip after 30 mins; format: toxicity, organism-based; details: in vivo, 0.5 h; procedure, shortened: as §2
Mus musculus [28] = experiment: Hypnotic activity in Swiss albino mouse assessed as righting reflex at 3 mmol/kg, ip; format: ADME, organism-based; details: in vivo
[29] = Toxicity in Swiss albino mouse assessed as mortality at 3 mmol/kg, ip measured 7 to 11 mins before pentylenetetrazole challenge; format: organism-based; details: in vivo, read-out: Activity; procedure, shortened: as §3
Mus musculus [30] = experiment: Neurotoxicity in Swiss albino mouse assessed as inability to climb up backwards in a glass tube within 30 seconds at 0.37 mmol/kg, ip measured after 15 and 25 mins by Chimney test; format: toxicity, organism-based; details: in vivo; procedure, shortened: as §1
Mus musculus [31] = experiment: Anticonvulsant activity in Swiss albino mouse assessed as protection against pentylenetetrazole-induced convulsion at 0.37 mmol/kg, ip treated 30 mins before pentylenetetrazole measured for 30 mins
Mus musculus [32] = experiment: Anticonvulsant activity in Swiss albino mouse assessed as protection against pentylenetetrazole-induced convulsion at 0.375 mmol/kg, ip treated after 30 mins of pentylenetetrazole measured for 30 mins; format: functional
Mus musculus [33] = experiment: Anticonvulsant activity in Swiss albino mouse assessed as protection against picrotoxin-induced convulsion at 0.75 mmol/kg, ip […] measured for 30 mins; format: functional; procedure, shortened: as §6

Row | Compound | Activity (Mus musculus [1]) [%] | Activity (Mus musculus [2]) [%] | Activity (Mus musculus [3]) [%] | Activity (Mus musculus [4]) [%] | mortality [5] [%] | Activity (Mus musculus [6]) [%] | Activity (Mus musculus [7]) [%] | Activity (Mus musculus [8]) [%] | Activity (Mus musculus [9]) [%] | Activity (Mus musculus [11]) [%] | Activity (Mus musculus [12]) [%] | Activity (Mus musculus [13]) [%] | Activity (Mus musculus [14]) [%] | Activity (Mus musculus [15]) [%] | Activity (Mus musculus [16]) [%] | Activity (Mus musculus [17]) [%] | Activity (Mus musculus [18]) [%] | Activity (Mus musculus [19]) [%] | Activity (Mus musculus [20]) [%] | Activity (Mus musculus [21]) [%] | other results
1 | O=C1CCCN2C=CSC2=N1 | 0 | 0 | 0 | 0 | 33 | – | – | – | – | – | – | – | – | – | – | – | – | – | – | – | –
2 | O=C1CCCN2C(=N1)Sc1cc(Cl)ccc12 | 50 | 25 | 33 | 0 | 0 | 25 | 0 | 20 | 0 | 100 | 100 | 33 | 0 | 0 | 0 | 20 | 100 | 66 | 10 | 10 | mortality [10]: 0%; ED50 (Mus musculus [22]): 380 mg/kg; TD50 [23]: 417 mg/kg; Ratio TD50/ED50 (Mus musculus [24]): 1.09; LD50 [25]: 617 mg/kg; selectivity ratio [26]: 1.62; Activity (Mus musculus [27]): 67%; Activity (Mus musculus [28]): 20%; mortality [29]: 0%; Activity (Mus musculus [30]): 0%; Activity (Mus musculus [31]): 0%
3 | O=C1CCCN2C(=N1)Sc1ccccc12 | 70 | 0 | 0 | 0 | 0 | 0 | – | – | – | – | – | – | – | – | – | – | – | – | – | – | Activity (Mus musculus [32]): 0%
4 | S=C1CCCN2C=C(Br)SC2=N1 | 100 | 25 | 84 | 14 | – | 50 | 0 | 52 | 0 | 100 | 100 | 70 | 40 | 10 | 0 | 66 | 100 | 50 | 10 | 0 | Activity (Mus musculus [33]): 20%; ED50 (Mus musculus [22]): 252 mg/kg; TD50 [23]: 398 mg/kg; Ratio TD50/ED50 (Mus musculus [24]): 1.58; LD50 [25]: 380 mg/kg; selectivity ratio [26]: 1.51; Activity (Mus musculus [27]): 92%; Activity (Mus musculus [28]): 40%; mortality [29]: 0%; Activity (Mus musculus [30]): 0%; Activity (Mus musculus [31]): 25%

Reference: ChEMBL document CHEMBL2146421, “Synthesis and anticonvulsant activity of some new thiazolo[3,2-a][1,3]diazepine, benzo[d]thiazolo[5,2-a][12,6]diazepine and benzo[d]oxazolo[5,2-a][12,6]diazepine analogues” (Eur J Med Chem, 2011)
